pIC50: −log10 of the molar value. Activity calls are given as the source filed them. No cut-off for these calls is given here.
What was measured:
[1] = target: T1, Voltage-dependent T-type calcium channel subunit alpha-1H (Homo sapiens, UniProt O95180); assay: Inhibition of Cav3.2 alpha1H (unknown origin) expressed in HEK293 cells assessed as reduction in KCl-induced depolarization mediated intracellular Ca2+ level at 10 uM by fluo3/AM based high throughput screening assay relative to control; assay type: cell-based
T1 sequence (O95180 whole entry): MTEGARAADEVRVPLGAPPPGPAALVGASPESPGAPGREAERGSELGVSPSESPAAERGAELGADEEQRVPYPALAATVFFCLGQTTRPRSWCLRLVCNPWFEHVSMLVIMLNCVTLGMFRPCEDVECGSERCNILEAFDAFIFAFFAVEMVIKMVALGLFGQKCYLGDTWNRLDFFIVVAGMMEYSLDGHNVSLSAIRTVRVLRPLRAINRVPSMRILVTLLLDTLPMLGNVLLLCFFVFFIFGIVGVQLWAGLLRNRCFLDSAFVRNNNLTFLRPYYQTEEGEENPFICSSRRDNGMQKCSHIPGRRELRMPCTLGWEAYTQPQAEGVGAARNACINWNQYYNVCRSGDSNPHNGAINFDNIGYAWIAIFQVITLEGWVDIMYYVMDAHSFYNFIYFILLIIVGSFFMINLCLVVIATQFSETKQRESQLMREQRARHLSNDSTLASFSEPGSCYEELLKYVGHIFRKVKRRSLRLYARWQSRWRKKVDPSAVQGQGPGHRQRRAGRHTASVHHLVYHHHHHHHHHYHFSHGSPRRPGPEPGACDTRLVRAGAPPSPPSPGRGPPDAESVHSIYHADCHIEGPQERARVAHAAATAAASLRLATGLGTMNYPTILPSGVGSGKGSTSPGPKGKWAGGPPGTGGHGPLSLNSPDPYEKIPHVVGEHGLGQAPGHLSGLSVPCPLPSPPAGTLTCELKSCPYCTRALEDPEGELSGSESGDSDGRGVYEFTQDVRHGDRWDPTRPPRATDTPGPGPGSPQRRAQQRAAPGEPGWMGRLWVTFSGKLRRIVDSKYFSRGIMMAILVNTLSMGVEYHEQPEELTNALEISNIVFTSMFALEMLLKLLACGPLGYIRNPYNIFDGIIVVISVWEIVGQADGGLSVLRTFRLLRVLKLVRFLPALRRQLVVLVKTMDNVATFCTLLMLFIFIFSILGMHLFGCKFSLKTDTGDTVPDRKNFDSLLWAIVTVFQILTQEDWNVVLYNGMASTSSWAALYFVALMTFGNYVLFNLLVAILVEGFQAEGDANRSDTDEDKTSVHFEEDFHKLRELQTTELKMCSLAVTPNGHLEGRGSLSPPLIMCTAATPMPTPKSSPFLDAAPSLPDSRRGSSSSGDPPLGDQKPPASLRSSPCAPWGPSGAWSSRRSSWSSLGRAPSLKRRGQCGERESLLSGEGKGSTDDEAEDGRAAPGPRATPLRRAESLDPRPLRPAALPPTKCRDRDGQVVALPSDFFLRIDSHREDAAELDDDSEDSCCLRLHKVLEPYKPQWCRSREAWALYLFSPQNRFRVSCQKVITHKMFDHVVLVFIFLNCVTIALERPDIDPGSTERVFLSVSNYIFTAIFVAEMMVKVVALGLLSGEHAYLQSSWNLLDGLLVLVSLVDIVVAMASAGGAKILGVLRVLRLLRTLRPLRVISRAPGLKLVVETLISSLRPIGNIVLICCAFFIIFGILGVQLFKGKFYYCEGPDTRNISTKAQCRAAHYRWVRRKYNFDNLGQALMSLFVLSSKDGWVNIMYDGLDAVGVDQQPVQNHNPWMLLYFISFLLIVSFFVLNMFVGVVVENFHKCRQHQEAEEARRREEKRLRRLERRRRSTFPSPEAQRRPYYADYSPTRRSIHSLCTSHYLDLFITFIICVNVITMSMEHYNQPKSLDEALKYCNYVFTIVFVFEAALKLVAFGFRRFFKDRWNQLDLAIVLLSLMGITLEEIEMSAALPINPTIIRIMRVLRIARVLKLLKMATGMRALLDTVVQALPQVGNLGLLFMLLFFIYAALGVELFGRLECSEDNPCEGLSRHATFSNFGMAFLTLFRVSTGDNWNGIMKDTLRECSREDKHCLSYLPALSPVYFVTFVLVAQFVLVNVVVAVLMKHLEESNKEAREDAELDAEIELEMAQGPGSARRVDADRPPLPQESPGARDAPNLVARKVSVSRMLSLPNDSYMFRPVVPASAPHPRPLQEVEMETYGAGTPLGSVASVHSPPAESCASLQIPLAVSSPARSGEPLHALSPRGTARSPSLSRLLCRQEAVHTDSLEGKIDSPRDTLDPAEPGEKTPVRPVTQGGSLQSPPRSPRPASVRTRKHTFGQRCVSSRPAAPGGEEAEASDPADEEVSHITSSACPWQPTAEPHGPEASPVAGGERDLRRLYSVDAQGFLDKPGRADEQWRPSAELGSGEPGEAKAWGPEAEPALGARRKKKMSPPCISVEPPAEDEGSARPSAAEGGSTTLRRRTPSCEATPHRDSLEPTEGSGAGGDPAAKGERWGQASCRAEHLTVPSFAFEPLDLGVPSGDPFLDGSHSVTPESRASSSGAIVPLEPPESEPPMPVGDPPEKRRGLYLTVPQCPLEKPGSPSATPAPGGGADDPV
Method in brief: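 HEK293 cells stably expressing the T-type channel were kept under puromycin/geneticin selection with 10% FBS at 37 °C and 5% CO2. Cells were seeded at 4×10^4 per well and loaded with fluo3/AM plus 0.001% Pluronic F-127 in HEPES buffer (pH 7.4, 1.8 mM CaCl2) for 60 min at room temperature. The KCl depolarisation-evoked [Ca2+]i rise was read on FDSS6000.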

[2] = Stability in human liver microsomes assessed as parent compound remaining at 1 uM after 30 mins in presence of NADPH by LC-MS/MS analysis; assay type: ADME, microsome; settings: read-out: Stability
Method in brief: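 Test compound at 1 μM was incubated with pooled human liver microsomes in potassium phosphate buffer with 1.2 mM NADPH at 37 °C for 30 min. The reaction was stopped with cold acetonitrile containing internal standard. Supernatant was analysed by LC-MS/MS for % remaining.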

[3] = target: T1, Voltage-dependent T-type calcium channel subunit alpha-1H; assay: Inhibition of Cav3.2 alpha1H (unknown origin) expressed in HEK293 cells by whole-cell patch clamp assay; assay type: cell-based
Method in brief: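 Whole-cell patch clamp was done on T-type channel-expressing cells. Currents were evoked every 15 s by a 50-ms step from −100 mV to −30 mV. IC50 for peak current was obtained by fitting a dose-response curve and given ± SD.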

CYP2D6 = CYP2D6 (Homo sapiens, UniProt P10635); assay: Inhibition of recombinant human CYP2D6 expressed in baculosomes assessed as residual activity at 10 uM using vivid EOMCC/MOBFC as substrate after 15 mins in presence of NADPH by fluorescence assay relative to control; assay type: ADME; settings: probe Vivid EOMCC/MOBFC, read-out: Activity
Chain of CYP2D6 (P10635 whole entry, canonical isoform): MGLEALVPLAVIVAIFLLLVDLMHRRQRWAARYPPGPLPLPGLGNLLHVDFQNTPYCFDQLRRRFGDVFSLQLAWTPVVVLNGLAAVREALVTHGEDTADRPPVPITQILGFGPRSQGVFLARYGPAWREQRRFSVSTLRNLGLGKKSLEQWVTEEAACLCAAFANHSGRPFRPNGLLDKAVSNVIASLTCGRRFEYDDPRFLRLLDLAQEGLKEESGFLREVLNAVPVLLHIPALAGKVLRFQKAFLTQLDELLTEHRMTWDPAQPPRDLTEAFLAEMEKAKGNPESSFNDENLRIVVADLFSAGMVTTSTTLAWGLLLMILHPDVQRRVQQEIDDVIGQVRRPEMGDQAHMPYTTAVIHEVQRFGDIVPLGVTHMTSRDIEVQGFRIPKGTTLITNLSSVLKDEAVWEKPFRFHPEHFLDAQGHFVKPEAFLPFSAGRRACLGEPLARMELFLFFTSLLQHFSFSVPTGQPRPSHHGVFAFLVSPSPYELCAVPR
Method in brief: (§1)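 Test compounds at 10 μM were premixed with baculosome CYP plus a regeneration system. After 15 min at 37 °C, Vivid substrates and NADPH were added. Remaining enzyme activity was read by fluorescence and expressed as % of control, as mean ± SD of triplicates. Isoform-selective inhibitors served as positive controls.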

CYP2C9 = CYP2C9 (Homo sapiens, UniProt P11712); assay: Inhibition of recombinant human CYP2C9 expressed in baculosomes assessed as residual activity at 10 uM using vivid BOMCC/BOMF/OOMR as substrate after 15 mins in presence of NADPH by fluorescence assay relative to control; assay type: ADME; settings: probe Vivid BOMCC/BOMF/OOMR, read-out: Activity; method in brief: as §1
Chain of CYP2C9 (P11712 whole entry): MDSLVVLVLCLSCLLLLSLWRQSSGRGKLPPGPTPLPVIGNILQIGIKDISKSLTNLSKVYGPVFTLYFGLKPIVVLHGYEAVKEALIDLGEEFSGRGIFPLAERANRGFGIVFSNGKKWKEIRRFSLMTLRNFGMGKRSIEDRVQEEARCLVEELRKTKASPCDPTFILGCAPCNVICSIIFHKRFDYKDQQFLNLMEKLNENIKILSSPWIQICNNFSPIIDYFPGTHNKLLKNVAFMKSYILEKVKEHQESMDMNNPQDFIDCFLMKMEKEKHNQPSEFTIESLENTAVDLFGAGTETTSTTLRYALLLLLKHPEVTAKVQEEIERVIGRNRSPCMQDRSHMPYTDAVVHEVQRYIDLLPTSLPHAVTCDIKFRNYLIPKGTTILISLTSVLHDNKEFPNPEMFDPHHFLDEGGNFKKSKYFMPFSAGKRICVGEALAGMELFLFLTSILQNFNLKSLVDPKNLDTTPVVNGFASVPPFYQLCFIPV

CYP3A4 = CYP3A4 (Homo sapiens, UniProt P08684); assay: Inhibition of recombinant human CYP3A4 expressed in baculosomes assessed as residual activity at 10 uM using vivid BOMCC/DBOMF/BOMR as substrate after 15 mins in presence of NADPH by fluorescence assay relative to control; assay type: ADME; settings: probe Vivid BOMCC/DBOMF/BOMR, read-out: Activity; method in brief: as §1
Chain of CYP3A4 (P08684 whole entry): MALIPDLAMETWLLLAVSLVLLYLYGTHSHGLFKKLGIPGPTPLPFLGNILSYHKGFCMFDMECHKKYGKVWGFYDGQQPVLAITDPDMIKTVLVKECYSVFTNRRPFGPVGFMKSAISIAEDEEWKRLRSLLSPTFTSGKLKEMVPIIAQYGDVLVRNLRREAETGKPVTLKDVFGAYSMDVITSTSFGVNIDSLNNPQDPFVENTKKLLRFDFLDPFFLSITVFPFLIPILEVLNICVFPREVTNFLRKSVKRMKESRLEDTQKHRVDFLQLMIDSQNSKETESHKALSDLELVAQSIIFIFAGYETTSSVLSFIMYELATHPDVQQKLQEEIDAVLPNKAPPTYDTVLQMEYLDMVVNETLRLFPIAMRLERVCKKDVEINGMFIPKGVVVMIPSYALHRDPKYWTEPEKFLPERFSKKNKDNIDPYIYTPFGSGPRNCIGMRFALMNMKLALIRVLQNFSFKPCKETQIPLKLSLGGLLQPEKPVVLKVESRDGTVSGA

CYP1A2 = target: T2, CYP1A2 (Homo sapiens, UniProt P05177); assay: Inhibition of recombinant human CYP1A2 expressed in baculosomes assessed as residual activity at 10 uM using vivid EOMCC as substrate after 15 mins in presence of NADPH by fluorescence assay relative to control; assay type: ADME; settings: probe Vivid EOMCC, read-out: Activity; method in brief: as §1
T2 sequence (P05177 whole entry): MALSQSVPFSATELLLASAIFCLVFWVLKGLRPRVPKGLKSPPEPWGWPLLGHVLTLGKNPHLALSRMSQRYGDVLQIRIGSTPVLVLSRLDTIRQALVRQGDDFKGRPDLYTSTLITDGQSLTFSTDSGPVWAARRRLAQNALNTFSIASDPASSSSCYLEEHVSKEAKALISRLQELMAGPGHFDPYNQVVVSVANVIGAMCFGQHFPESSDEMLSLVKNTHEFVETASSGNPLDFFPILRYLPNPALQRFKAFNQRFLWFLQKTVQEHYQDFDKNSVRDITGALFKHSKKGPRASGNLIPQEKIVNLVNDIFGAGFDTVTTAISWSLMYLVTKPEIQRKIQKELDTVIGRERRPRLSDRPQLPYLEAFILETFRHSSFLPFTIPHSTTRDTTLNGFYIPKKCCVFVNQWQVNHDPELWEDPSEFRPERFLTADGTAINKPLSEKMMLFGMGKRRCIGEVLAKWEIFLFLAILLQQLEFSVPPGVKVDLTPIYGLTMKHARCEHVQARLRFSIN

[4] = AUC (0 to infinity) in rat at 10 mg/kg, po; assay type: ADME, organism-based; set-up: dose 10 mg/kg, route oral, time infinity; settings: in vivo
Method in brief: (§2)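 Male rats dosed at 10 mg/kg, intravenously (n = 5) or orally (n = 4). Parameters taken from the plasma concentration-time curve and reported as mean ± SD. Brain-to-plasma ratio measured 2 h after dosing. Tmax given as median with range.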

[5] = Tmax in rat at 10 mg/kg, po; assay type: ADME, organism-based; settings: in vivo; method in brief: as §2
[6] = AUC (0 to infinity) in rat at 10 mg/kg, iv; assay type: ADME, organism-based; set-up: dose 10 mg/kg, route intravenous, time infinity; settings: in vivo; method in brief: as §2
Rattus norvegicus [7] = assay: Anti-algetic activity in rat streptozotocin-induced neuropathic pain model assessed as reduction in mechanical allodynia at 50 mg/kg, po measured after 1 to 5 hrs; assay type: functional, organism-based
Method in brief: (§3)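 Neuropathic pain was induced in rats by i.p. streptozotocin at 65 mg/kg and confirmed at 4 weeks by glucose and behaviour. Rats received a single oral 50 mg/kg dose, alone or together with gabapentin at 50 mg/kg (n = 6–7). Mechanical allodynia (von Frey) and heat hypersensitivity were tested at 1, 3 and 5 h. Paired t-test was used versus pre-dose.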

[8] = AUClast in rat at 10 mg/kg, po; assay type: ADME, organism-based; set-up: dose 10 mg/kg, route oral, time 0 - last; settings: in vivo; method in brief: as §2
Rattus norvegicus [9] = assay: Anti-algetic activity in rat streptozotocin-induced neuropathic pain model assessed as reduction in mechanical allodynia at 100 mg/kg, po measured after 3 hrs; assay type: functional, organism-based
Method in brief: (§4)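 STZ-diabetic rats were made by i.p. streptozotocin at 65 mg/kg. After 4 weeks, rats with confirmed neuropathic pain were selected by blood glucose and behavioural testing. A single oral dose of 100 mg/kg was given (n = 5–6). Mechanical allodynia was tested by von Frey, and heat hypersensitivity was also assessed, at 1, 3 and 5 h. Comparison was against pre-dose values by paired t-test.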

[10] = Clearance in rat at 10 mg/kg, iv; assay type: ADME, organism-based; settings: in vivo; method in brief: as §2
[11] = Oral bioavailability in rat at 10 mg/kg; assay type: ADME, organism-based; settings: in vivo; method in brief: as §2
[12] = AUClast in rat at 10 mg/kg, iv; assay type: ADME, organism-based; set-up: dose 10 mg/kg, route intravenous, time 0 - last; settings: in vivo; method in brief: as §2
[13] = Cmax in rat at 10 mg/kg, po; assay type: ADME, organism-based; set-up: dose 10 mg/kg, route oral; settings: in vivo; method in brief: as §2
Rattus norvegicus [14] = assay: Anti-algetic activity in rat streptozotocin-induced neuropathic pain model assessed as reduction in heat hypersensitivity at 100 mg/kg, po measured after 3 hrs; assay type: functional, organism-based; method in brief: as §4
Rattus norvegicus [15] = assay: Anti-algetic activity in rat streptozotocin-induced neuropathic pain model assessed as reduction in heat hypersensitivity at 50 mg/kg, po measured after 1 to 5 hrs; assay type: functional, organism-based; method in brief: as §3
Rattus norvegicus [16] = assay: Anti-algetic activity in rat streptozotocin-induced neuropathic pain model assessed as reduction in heat hypersensitivity at 50 mg/kg, po measured after 3 hrs in presence of gabapentin; assay type: functional, organism-based; method in brief: as §3
[17] = Ratio of drug level in brain to plasma in rat at 10 mg/kg, iv measured at 2 hrs post dose; assay type: ADME, organism-based; settings: brain and plasma, read-out: BPR; method in brief: as §2
[18] = Mean residence time in rat at 10 mg/kg, iv; assay type: ADME, organism-based; settings: in vivo; method in brief: as §2
[19] = Ratio of drug level in brain to plasma in rat at 10 mg/kg, po measured at 2 hrs post dose; assay type: ADME, organism-based; settings: brain and plasma, read-out: BPR; method in brief: as §2
[20] = Terminal half-life in rat at 10 mg/kg, po; assay type: ADME, organism-based; settings: in vivo, read-out: beta t1/2; method in brief: as §2
[21] = Terminal half-life in rat at 10 mg/kg, iv; assay type: ADME, organism-based; settings: in vivo, read-out: beta t1/2; method in brief: as §2
Rattus norvegicus [22] = assay: Anti-algetic activity in rat streptozotocin-induced neuropathic pain model assessed as reduction in mechanical allodynia at 100 mg/kg, po measured after 1 to 5 hrs; assay type: functional, organism-based
Method in brief: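 Rats made diabetic by intraperitoneal STZ (65 mg/kg); 4 weeks later, rats with established neuropathic pain chosen by blood glucose level and behavioural testing. Single oral 100 mg/kg dose given to groups of 5 or 6 rats. Mechanical allodynia measured with von Frey filaments at 1, 3 and 5 h; paired t-test against pre-administration values.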

Rattus norvegicus [23] = assay: Anti-algetic activity in rat streptozotocin-induced neuropathic pain model assessed as reduction in heat hypersensitivity at 100 mg/kg, po measured after 1 to 5 hrs; assay type: functional, organism-based
Method in brief: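 Type 1 diabetes induced in rats by intraperitoneal STZ (65 mg/kg); after 4 weeks, neuropathic rats selected by blood glucose level and pain behaviour. Single oral dose of 100 mg/kg given to groups of 5 or 6 rats; heat hypersensitivity tested at 1, 3 and 5 h. Changes compared with pre-administration values by paired t-test.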

CC(C)Cc1cc(CN(C)S(=O)(=O)c2ccccc2)nn1-c1ccccc1
inhibition [1]: 54.2%
remaining at 0.5 h, 1 µM [2]: 1.46%

CC(C)(C)n1nc(CN2Cc3ccccc3S2(=O)=O)cc1-c1ccc(C2CCCCC2)cc1
inhibition [1]: 9.86%

CC(C)c1cc(CN2Cc3ccccc3S2(=O)=O)nn1-c1ccccc1
inhibition [1]: 75.5%
pIC50 [3]: 5.60
activity at 0.25 h, 10 µM (CYP2D6): 86.6%
activity at 0.25 h, 10 µM (CYP2C9): 14.2%
remaining at 0.5 h, 1 µM [2]: 4.69%
activity at 0.25 h, 10 µM (CYP3A4): 47.2%

CC(C)c1cc(CN2Cc3ccccc3S2(=O)=O)nn1C(C)(C)C
inhibition [1]: 68%
pIC50 [3]: 5.43
activity at 0.25 h, 10 µM (CYP2D6): 78.8%
activity at 0.25 h, 10 µM (CYP2C9): 90.7%
remaining at 0.5 h, 1 µM [2]: 103%
activity at 0.25 h, 10 µM (CYP3A4): 52.1%
activity at 0.25 h, 10 µM (CYP1A2): 123%

CC(C)(C)n1nc(CN2Cc3ccccc3S2(=O)=O)cc1-c1ccc(N2CCCCC2)cc1
inhibition [1]: 16.3%

CC(C)c1cc(CN2Cc3ccccc3S2(=O)=O)nn1-c1ccc(F)cc1
AUC(0-inf) [4]: 274 ng·h/mL
inhibition [1]: 71.6%
pIC50 [3]: 5.63
Tmax [5]: 2.5 h
activity at 0.25 h, 10 µM (CYP2D6): 90.6%
activity at 0.25 h, 10 µM (CYP2C9): 103%
AUC(0-inf) [6]: 2980 ng·h/mL
Activity (Rattus norvegicus [7]): inactive
AUC(0-t) [8]: 243 ng·h/mL
Activity (Rattus norvegicus [9]): inactive
remaining at 0.5 h, 1 µM [2]: 102%
clearance [10]: 57.7 mL/min/kg
bioavailability [11]: 9.2%
AUC(0-t) [12]: 2630 ng·h/mL
Cmax [13]: 100 ng/mL
activity at 0.25 h, 10 µM (CYP3A4): 45.7%
Activity (Rattus norvegicus [14]): inactive
activity at 0.25 h, 10 µM (CYP1A2): 110%
Activity (Rattus norvegicus [15]): inactive
Activity (Rattus norvegicus [16]): Active
Kp at 2 h [17]: 1.28
MRT [18]: 1.7 h
Kp at 2 h [19]: 0.13
half-life [20]: 1.96 h
half-life [21]: 2.94 h

CC(C)c1cc(CN2Cc3ccccc3S2(=O)=O)nn1-c1c(Cl)cccc1Cl
inhibition [1]: 29.5%

CC(C)(C)n1nc(CN2Cc3ccccc3S2(=O)=O)cc1-c1ccccc1
inhibition [1]: 18.7%

CC(C)n1nc(CN2Cc3ccccc3S2(=O)=O)cc1-c1ccccc1
inhibition [1]: 22.1%

Cc1c(CNS(=O)(=O)c2ccccc2)nn(-c2ccccc2)c1CC(C)C
inhibition [1]: 72%
pIC50 [3]: 5.37
activity at 0.25 h, 10 µM (CYP2D6): 45.2%
activity at 0.25 h, 10 µM (CYP2C9): 45.2%
remaining at 0.5 h, 1 µM [2]: 0.26%
activity at 0.25 h, 10 µM (CYP3A4): 38.7%

NCC1(CC(=O)O)CCCCC1
Activity (Rattus norvegicus [22]): inactive
Activity (Rattus norvegicus [23]): Active

CC(C)(C)n1nc(CN2Cc3ccccc3S2(=O)=O)cc1-c1ccc(F)cc1
inhibition [1]: 23.1%

CC(C)(C)n1nc(CN2Cc3ccccc3S2(=O)=O)cc1-c1ccc(C(F)(F)F)cc1
inhibition [1]: 20.8%

CC(C)Cc1cc(CNS(=O)(=O)c2ccccc2)nn1-c1ccccc1
remaining at 0.5 h, 1 µM [2]: 13.9%

CC(C)n1nc(CN2Cc3ccccc3S2(=O)=O)cc1-c1ccc(F)cc1
inhibition [1]: 16.5%

— ChEMBL document CHEMBL4052773, “Synthesis and diabetic neuropathic pain-alleviating effects of 2N-(pyrazol-3-yl)methylbenzo[d]isothiazole-1,1-dioxide derivatives” (Bioorg Med Chem, 2017)
